Assay results reported in ChEMBL document CHEMBL1121890, “Synthesis and antimetastatic properties of steroeoisomeric trycylic bis(dioxopiperazine) analogues in a B16 melanoma model” (1981).
“And” between values parts separate entries of the source, which are not always exact repeats. Equal entries are not always repeated.

Tests used:
Assay type in all cases: functional, Mus musculus
[1] = tested on: B16-F10; assay: Effect of 100 uM on B16-F10 melanoma cells (experiment 1)
Method in brief: (§1)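 B16-F10 cells, cultured in vitro for no more than 10 passages, were exposed for 24 h to drug made up as a 1000 μM Me₂SO stock and diluted in medium. Controls were Me₂SO or saline. Cells were scraped, washed and set at 5 × 10⁵/mL in Hanks BSS, and 0.2 mL was given iv by tail vein to male C57Bl/6J mice aged 6–8 weeks. Black lung nodules were counted at 14 days, mean ± SD, ANOVA/Newman–Keuls.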

[2] = tested on: B16-F10; assay: Effect of 20 uM on B16-F10 melanoma cells (experiment 1); method in brief: as §1
[3] = tested on: B16-F10; assay: Effect of 2 uM on B16-F10 melanoma cells (experiment 1); method in brief: as §1
[4] = tested on: B16-F10; assay: Effect of 100 uM on B16-F10 melanoma cells (experiment 2); method in brief: as §1
[5] = tested on: B16-F10; assay: Effect of 20 uM on B16-F10 melanoma cells (experiment 2); method in brief: as §1
[6] = tested on: B16-F10; assay: Effect of 2 uM on B16-F10 melanoma cells (experiment 2); method in brief: as §1

Q: What does the source list for CCOC(=O)COC(=O)[C@H]1[C@@H](C(N)=O)N(CC(=O)OCC)CCN1CC(=O)OCC?
A: Mean no. of lung colonies [1]: 37.1; Mean no. of lung colonies [2]: 43.4; Mean no. of lung colonies [3]: 33.2

Q: With COC(=O)CN1CCN2CC(=O)NC(=O)[C@@H]2[C@@H]1C(N)=O as the compound, how does the “Mean no. of lung colonies” value [4] read?
A: 56.7

Q: What about the “Mean no. of lung colonies” value [5] of the same compound?
A: 101.3

Q: And the “Mean no. of lung colonies” value [6]?
A: 86.2

Q: What does the source list for O=C1CN2CCN3CC(=O)NC(=O)[C@H]3C2C(=O)N1 (some centres not stated)?
A: Mean no. of lung colonies [4]: 118.9; Mean no. of lung colonies [5]: 96.1; Mean no. of lung colonies [6]: 52.1

Q: How did the “Mean no. of lung colonies” value [1] turn out when CCOC(=O)CN1CCN(CC(=O)OCC)[C@H]2C(=O)NC(=O)[C@H]21 was run?
A: 142.5

Q: What about the “Mean no. of lung colonies” value [2] of the same compound?
A: 160.7

Q: And the “Mean no. of lung colonies” value [3]?
A: 159.7

Q: O=C1CN2CCN3CC(=O)NC(=O)[C@@H]3C2C(=O)N1 (some centres not stated) was tested. Which “Mean no. of lung colonies” value [1] did it give?
A: 65.7

Q: And the “Mean no. of lung colonies” value [2]?
A: 23.3

Q: What about the “Mean no. of lung colonies” value [5] of the same compound?
A: 50.1 and 50.2

Q: What about the “Mean no. of lung colonies” value [3] of the same compound?
A: 29.1

Q: And the “Mean no. of lung colonies” value [6]?
A: 39.1
